Assays:
Type in all cases: ADME, organism-based, Macaca mulatta
[1] = Drug level in normal rhesus monkey cerebellum assessed as standard uptake value at 109.4 MBq, iv after 52.5 mins by microPET; conditions: in vivo, 0.875 h
How it was run: (§1)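 One normal rhesus monkey received each tracer via the vena saphena, with 1 day between injections. Dynamic μPET ran 180 min for 18F tracers (5×60 s, 5×120 s, 9×300 s, 12×600 s) and 90 min for the 11C tracer (5×60 s, 5×120 s, 9×300 s, 3×600 s). Filtered back-projection reconstruction (RAMP filter) was used. Time-activity curves were drawn to give regional SUV.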

[2] = Drug level in normal rhesus monkey frontal cortex assessed as standard uptake value at 109.4 MBq, iv after 15.5 mins by microPET; conditions: in vivo
[3] = Drug level in normal rhesus monkey thalamus assessed as standard uptake value at 109.4 MBq, iv after 0.125 mins by microPET; conditions: in vivo, 7 s
[4] = Drug level in normal rhesus monkey thalamus assessed as standard uptake value at 109.4 MBq, iv after 52.5 mins by microPET; conditions: in vivo, 0.875 h
[5] = Drug level in normal rhesus monkey thalamus assessed as standard uptake value at 109.4 MBq, iv after 87 mins by microPET; conditions: in vivo, 1.45 h
[6] = Drug level in normal rhesus monkey white matter assessed as standard uptake value at 109.4 MBq, iv after 0.375 mins by microPET; conditions: in vivo, 22 s
[7] = Drug level in normal rhesus monkey white matter assessed as standard uptake value at 109.4 MBq, iv after 12.5 mins by microPET; conditions: in vivo
[8] = Drug level in normal rhesus monkey white matter assessed as standard uptake value at 109.4 MBq, iv after 27.5 mins by microPET; conditions: in vivo
[9] = Drug level in normal rhesus monkey parietal cortex assessed as standard uptake value at 109.4 MBq, iv after 6.5 mins by microPET; conditions: in vivo
[10] = Drug level in normal rhesus monkey thalamus assessed as standard uptake value at 81.2 MBq, iv after 145 mins by microPET; conditions: in vivo
[11] = Drug level in normal rhesus monkey parietal cortex assessed as standard uptake value at 81.2 MBq, iv after 37.5 mins by microPET; conditions: in vivo, 0.625 h
[12] = Drug level in normal rhesus monkey parietal cortex assessed as standard uptake value at 81.2 MBq, iv after 175 mins by microPET; conditions: in vivo
[13] = Drug level in normal rhesus monkey white matter assessed as standard uptake value at 81.2 MBq, iv after 2.5 mins by microPET; conditions: in vivo
[14] = Drug level in normal rhesus monkey thalamus assessed as standard uptake value at 81.2 MBq, iv after 8 mins by microPET; conditions: in vivo
[15] = Drug level in normal rhesus monkey thalamus assessed as standard uptake value at 81.2 MBq, iv after 17.5 mins by microPET; conditions: in vivo
[16] = Drug level in normal rhesus monkey thalamus assessed as standard uptake value at 81.2 MBq, iv after 42.5 mins by microPET; conditions: in vivo
[17] = Drug level in normal rhesus monkey frontal cortex assessed as standard uptake value at 81.2 MBq, iv after 95 mins by microPET; conditions: in vivo
[18] = Drug level in normal rhesus monkey cerebellum assessed as standard uptake value at 81.2 MBq, iv after 175 mins by microPET; conditions: in vivo
How it was run: (§2)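 One normal rhesus monkey, each tracer given iv via the vena saphena (81.2, 96.3 or 109.4 MBq), with 1 day between tracer injections. Dynamic brain μPET over 180 min used frames of 5 × 60 s, 5 × 120 s, 9 × 300 s and 12 × 600 s. Images were reconstructed by filtered back projection with a RAMP filter. Regional time-activity curves were expressed as SUV.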

[19] = Drug level in normal rhesus monkey frontal cortex assessed as standard uptake value at 81.2 MBq, iv after 3.5 mins by microPET; conditions: in vivo
[20] = Drug level in normal rhesus monkey frontal cortex assessed as standard uptake value at 81.2 MBq, iv after 10 mins by microPET; conditions: in vivo
How it was run: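 Single normal rhesus monkey; each tracer given iv via the vena saphena, with 1 day between tracer injections. Dynamic μPET ran 180 min (5×60 s, 5×120 s, 9×300 s, 12×600 s). Images were reconstructed by filtered back projection with a RAMP filter. Regional time-activity curves were expressed as SUV.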

[21] = Drug level in normal rhesus monkey cerebellum assessed as standard uptake value at 152.9 MBq, iv after 2.5 mins by microPET; conditions: in vivo; how it was run: as §1
[22] = Drug level in normal rhesus monkey frontal cortex assessed as standard uptake value at 152.9 MBq, iv after 27.5 mins by microPET; conditions: in vivo
How it was run: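 Single normal rhesus monkey; tracer given iv via the vena saphena, 1 day apart from the other tracer injections. Dynamic μPET ran 90 min (5×60 s, 5×120 s, 9×300 s, 3×600 s). Images were reconstructed by filtered back projection with a RAMP filter. Regional time-activity curves were expressed as SUV.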

[23] = Drug level in normal rhesus monkey white matter assessed as standard uptake value at 152.9 MBq, iv after 4.5 mins by microPET; conditions: in vivo, 0.075 h
[24] = Drug level in normal rhesus monkey thalamus assessed as standard uptake value at 152.9 MBq, iv after 75 mins by microPET; conditions: in vivo, 1.25 h
[25] = Drug level in normal rhesus monkey pons assessed as standard uptake value at 152.9 MBq, iv after 1.5 mins by microPET; conditions: in vivo, 0.025 h
[26] = Drug level in normal rhesus monkey parietal cortex assessed as standard uptake value at 152.9 MBq, iv after 10 mins by microPET; conditions: in vivo
[27] = Drug level in normal rhesus monkey parietal cortex assessed as standard uptake value at 152.9 MBq, iv after 32.5 mins by microPET; conditions: in vivo
[28] = Drug level in normal rhesus monkey parietal cortex assessed as standard uptake value at 152.9 MBq, iv after 75 mins by microPET; conditions: in vivo, 1.25 h
[29] = Drug level in normal rhesus monkey parietal cortex assessed as standard uptake value at 96.3 MBq, iv after 155 mins by microPET; conditions: in vivo
[30] = Drug level in normal rhesus monkey thalamus assessed as standard uptake value at 96.3 MBq, iv after 2.5 mins by microPET; conditions: in vivo
[31] = Drug level in normal rhesus monkey cerebellum assessed as standard uptake value at 96.3 MBq, iv after 1.5 mins by microPET; conditions: in vivo, 0.025 h; how it was run: as §2
[32] = Drug level in normal rhesus monkey pons assessed as standard uptake value at 96.3 MBq, iv after 32.5 mins by microPET; conditions: in vivo
[33] = Drug level in normal rhesus monkey pons assessed as standard uptake value at 96.3 MBq, iv after 65 mins by microPET; conditions: in vivo
[34] = Drug level in normal rhesus monkey pons assessed as standard uptake value at 96.3 MBq, iv after 135 mins by microPET; conditions: in vivo, 2.25 h
[35] = Drug level in normal rhesus monkey frontal cortex assessed as standard uptake value at 96.3 MBq, iv after 1.5 mins by microPET; conditions: in vivo, 0.025 h
[36] = Drug level in normal rhesus monkey frontal cortex assessed as standard uptake value at 96.3 MBq, iv after 125 mins by microPET; conditions: in vivo

Nc1ccc2nc(-c3ccc([18F])cc3)sc2c1
SUV [1]: 3.38
SUV [2]: 5.08
SUV [3]: 0
SUV [4]: 5.41
SUV [5]: 4.98
SUV [6]: -0.01
SUV [7]: 3.01
SUV [8]: 3.2
SUV [9]: 5.31

CNc1ccc2nc(-c3ccc([18F])cc3)sc2c1
SUV [10]: 4.916
SUV [11]: 3.965
SUV [12]: 2.528
SUV [13]: 2.607
SUV [14]: 4.734
SUV [15]: 5.379
SUV [16]: 5.578
SUV [17]: 4.745
SUV [18]: 1.384
SUV [19]: 5.355
SUV [20]: 5.813

[11CH3]Nc1ccc(-c2nc3ccc(O)cc3s2)cc1 [PITTSBURGH COMPOUND B]
SUV [21]: 1.545
SUV [22]: 1.215
SUV [23]: 1.334
SUV [24]: 0.731
SUV [25]: 0.447
SUV [26]: 2.18
SUV [27]: 1.081
SUV [28]: 0.682

CN(C)c1ccc2nc(-c3ccc([18F])cc3)sc2c1
SUV [29]: 1.23
SUV [30]: 1.52
SUV [31]: 1.17
SUV [32]: 1.67
SUV [33]: 1.83
SUV [34]: 1.92
SUV [35]: 1.43
SUV [36]: 1.54

Reference: ChEMBL document CHEMBL1154674, “Synthesis and evaluation of three 18F-labeled aminophenylbenzothiazoles as amyloid imaging agents” (J Med Chem, 2009)
